Screening data from PubChem.
CHO parental Ca – counter-screen: ATP calcium response change in parental CHO cells | parental CHO-K1, ATP-induced calcium, Fluo-8 fluorescence | inhibition, % at 5.6 µM | 0.63% of 330,000 active;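 active means inhibition above that plate's mean sample inhibition plus 3 SD, cut at about 26% in these data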;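 further: 0% = ATP-challenged DMSO wells and 100% = DMSO wells without ATP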
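material = parental CHO cells | also added = ATP as calcium-mobilizing challenge | dosing = single point at 5.6 µM | detection = intracellular calcium via Fluo-8 no-wash fluorescent dye | read-out = % inhibition | benchmarks = low control ATP plus DMSO, high control DMSO only | repeats = one well per compound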
TRPML3 ag – agonists of human TRPML3 channel; Q8TDD5; 0.29% of 220,000 active; activation, % at 3 µM; HEK293 TRPML3-YFP, Fluo-8 calcium fluorescence; 100% = the carbachol control signal;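 active means activation above its plate's cutoff, the mean activation of the plate's test wells plus 3 SD, cut at about 12% in these data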;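 further: 0% = DMSO only wells and 100% = carbachol wells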
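Test system – HEK293 line with stable expression of human TRPML3-YFP channel · Control set – carbachol 87 µM final as high control (100%), DMSO as low control (0%) · Signal – Fluo-8 calcium dye fluorescence, ex 470-495, em 515-575 nm · Incubation – 1-h 37 °C dye load, 5-s basal, 120-s post-compound reads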
OX1R antag-1 – human HCRTR1 antagonism; CHO/OX1R cells, Fluo-8 calcium fluorescence, orexin A; O43613; 0.43% of 330,000 active; inhibition, % at 5 µM;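 active means inhibition above its plate's threshold, mean inhibition of all tested compounds on the plate plus 3 SD, cut at about 37% in these data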;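 further: 0% = orexin A challenge wells and 100% = SB-334867-A antagonist wells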
OX1R antag-2 – antagonists of human orexin 1 receptor (OX1R); AID 485270; 1.8% of 330,000 active; inhibition, % at 6.6 µM; OX1R-expressing cells, FRET antagonist read-out; O43613; in the data active means inhibition mostly above about 38%, no sharp cut-off; inactive means mostly below about 40%;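 further: 0% = agonist challenge alone and 100% = reference antagonist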
zfTRPN1 agonist – zebrafish TRPN1 (NompC) channel agonism | HEK293 zebrafish TRPN1-YFP, Fluo-8 calcium fluorescence; 100% = response to 87 µM carbachol | activation, % at 3 µM | 0.18% of 220,000 active | AID 1424;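 active means activation above its plate's cutoff, the mean activation of test wells on that plate plus 3 SD, cut at about 19% in these data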;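 further: 0% = DMSO alone and 100% = 87 µM carbachol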
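Material: zebrafish TRPN1-YFP in HEK293 cells; Doses: single test compound dose, 3 µM nominal, 0.3% DMSO; Timing: dye loading 1 h at 37 °C, then 30 min room temperature; Technique: intracellular calcium fluorescence with Fluo-8; Benchmarks: high carbachol 87 µM, low DMSO alone.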
GPR7 antagonist – antagonists of human GPR7 (neuropeptides B/W receptor 1). AID 1861. 1.1% of 290,000 active. GPR7-expressing cells, fluorescence antagonist assay. P48145. inhibition, % at 4.4 µM; in the data active means inhibition above about 16%, passing the limit was not always enough;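 further: cells stimulated with the agonist NPW; 0% = agonist with vehicle and 100% = vehicle without agonist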
Target sequence (P48145 whole entry, looked up): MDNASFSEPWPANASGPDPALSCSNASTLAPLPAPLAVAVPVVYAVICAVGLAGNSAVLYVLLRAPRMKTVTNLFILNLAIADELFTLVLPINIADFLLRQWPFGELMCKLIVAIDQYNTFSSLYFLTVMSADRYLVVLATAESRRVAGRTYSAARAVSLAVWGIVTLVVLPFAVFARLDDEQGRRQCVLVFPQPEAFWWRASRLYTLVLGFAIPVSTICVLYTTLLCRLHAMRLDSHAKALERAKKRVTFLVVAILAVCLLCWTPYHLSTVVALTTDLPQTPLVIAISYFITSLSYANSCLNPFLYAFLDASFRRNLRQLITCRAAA
GPR7 antag cf – human GPR7 antagonism, confirmation assay; 52% of 2,400 active; shares compounds with GPR7 antagonist; GPR7-expressing cells, calcium fluorescence antagonist mode; AID 1952; inhibition, % at 4.4 µM; in the data active means inhibition above about 24%;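 further: stimulated with the GPR7 agonist NPW; 0% = agonist plus vehicle and 100% = vehicle alone without agonist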
MCHR1 antag – antagonizes human MCHR1, a GPR7 antagonist counter-screen; shares compounds with GPR7 antagonist; MCHR1-expressing cells, fluorescence antagonist assay; inhibition, % at 4.4 µM; 62% of 2,400 active; in the data active means inhibition above about 22%;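 further: 0% = vehicle with agonist and 100% = vehicle without agonist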
OX1R Ca confirm – confirmation of human orexin 1 receptor antagonists; 38% of 1,100 active; CHO/OX1R cells, orexin A calcium Fluo-8 fluorescence; inhibition, % at 5 µM; shares compounds with OX1R antag-1; in the data active means inhibition above about 29%;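 further: 0% = agonist challenge alone and 100% = reference antagonist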
CHO Ca counter – signal in parental CHO cells, OX1R antagonist counter-screen. shares compounds with OX1R antag-1. parental CHO-K1, ATP-induced calcium, Fluo-8 fluorescence. inhibition, % at 5.6 µM. 9.3% of 1,100 active;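 active means inhibition above a per-plate limit, the mean inhibition of that plate's test compounds plus 3 SD, cut at about 25% in these data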;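 further: 0% = ATP challenge with DMSO and 100% = DMSO without ATP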
* marks the source's active call; other numbers are inactive results; / = no result shown. Most compounds without a hit are left out; they make up all but 3.2% or so of the library.

SMILES	CHO parental Ca	TRPML3 ag	OX1R antag-1	OX1R antag-2	zfTRPN1 agonist	GPR7 antagonist	GPR7 antag cf	MCHR1 antag	others
Clc1cccc(-c2nnc(SC/C=C/c3ccccc3)n2Cc2ccco2)c1	19	0	49*	12	-1	27*	44*	72*	OX1R Ca confirm=13;CHO Ca counter=-3
COC(=O)C1=C(C)N(Cc2ccccc2)C(=NCc2ccccc2)N[C@H]1c1cccc(F)c1	14	/	29	22	/	51*	55*	59*	OX1R Ca confirm=33*;CHO Ca counter=7
CC(=O)c1cc(-c2ccccc2)n(CCC(=O)NC2CCCC2)c1C	-5	0	-9	9	-1	-4	/	/
O=C(CCCOc1ccccc1)Nc1ccc(Cl)c(S(=O)(=O)N2CCOCC2)c1	2	/	38	23	/	/	/	/	OX1R Ca confirm=6;CHO Ca counter=4
CCC(CC)C(=O)c1c[nH]c(C(=O)N2CCN(c3ccc(OC)cc3)CC2)c1	5	1	-5	2	0	-9	/	/
O=C(Nc1ccc(F)cc1)Nc1cnccn1	1	/	-6	5	/	-4	/	/
Cc1cc(C)nc(/N=C(\N)Nc2ccc(SC(F)F)cc2)n1	18	17*	35	13	36*	64*	68*	78*	OX1R Ca confirm=64*;CHO Ca counter=21
O=C(COc1ccc(Br)cc1CNCCCN1CCOCC1)Nc1ccccc1	-25	0	-2	17	-2	12	/	/
COc1ccc(C(=O)NNC(=S)NC(=O)c2ccco2)cc1	3	7	31	8	1	-9	/	/	OX1R Ca confirm=6;CHO Ca counter=19
O=C(N/N=C\c1c(O)ccc2ccccc12)c1ccc(O)cc1	-17	/	-22	9	/	-11	/	/
Cc1ccc(C2c3[nH]c4ccccc4c3C[C@H]3C(=O)N(c4ccccc4C(=O)NCCN4CCOCC4)C(=O)N23)cc1 (stereo partly specified)	-7	/	-12	9	/	28*	7	22*
CNc1ccc(S(=O)(=O)NCC(=O)OC(C)C(=O)N(C)Cc2ccccc2)cc1[N+](=O)[O-] (stereo unspecified)	-9	/	-18	20	/	/	/	/
COc1ccc(OCc2nnc(SCC(=O)N3CCCC3)o2)cc1	-8	/	-26	12	/	24*	-1	7
O=C(OCCc1cc2ccccc2c(=O)o1)c1ccccc1C(F)(F)F	-4	/	37	18	/	/	/	/	OX1R Ca confirm=4;CHO Ca counter=3
COc1ccc(N=C2S/C(=C\c3ccc(Cl)c([N+](=O)[O-])c3)C(=O)N2CCN(C)C)cc1	18	/	15	15	/	48*	65*	59*
Cc1ccc(-n2cccn2)c(CN2CCCC(C(=O)c3sccc3C)C2)c1 (stereo unspecified)	-21	-1	-15	18	-2	33*	39*	41*
CCCN(CC(=O)Nc1cccc(Br)c1)CC(=O)Nc1ccc(F)c(F)c1F	-16	0	-19	9	-1	23*	31*	47*
CCN(C(=O)COc1ccc(N(C)S(=O)(=O)c2ccc(NC(C)=O)cc2)cc1)C1CCCCC1	-15	/	-30	8	/	/	/	/
N=c1c2c(-c3ccccc3)c(-c3ccccc3)n(Cc3ccco3)c2ncn1Cc1ccccc1	-6	1	59*	15	0	24*	58*	92*	OX1R Ca confirm=43*;CHO Ca counter=2
CCC(CC)c1nc(C#N)c(NCc2ccccc2)o1	-21	0	-22	12	-1	31*	11	28*
CCOC(=O)c1cc(C#N)c(N2CCN(c3ccccn3)CC2)nc1-c1ccccc1	-21	1	-36	42	-1	-9	/	/
